Reference: ChEMBL document CHEMBL4043246, “Discovery of novel [1,2,4]triazolo[4,3-a]quinoxaline aminophenyl derivatives as BET inhibitors for cancer treatment” (Bioorg Med Chem Lett, 2017)

Key:
[1] = target: Histone acetyltransferase p300 (Homo sapiens) (UniProt Q09472); experiment: Inhibition of human partial length EP300 (A1040 to G1161 residues) expressed in bacterial expression system assessed as residual activity at 500 nM relative to control by BROMOscan assay
[2] = target: Bromodomain-containing protein 2 (Homo sapiens) (UniProt P25440); experiment: Inhibition of human partial length BRD2 BD2 (E348 to D455 residues) expressed in bacterial expression system assessed as residual activity at 500 nM relative to control by BROMOscan assay
[3] = target: Protein polybromo-1 (Homo sapiens) (UniProt Q86U86); experiment: Inhibition of human partial length PBRM1 BD2 (S178 to E291 residues) expressed in bacterial expression system assessed as residual activity at 500 nM relative to control by BROMOscan assay
[4] = target: Bromodomain-containing protein 7 (Homo sapiens) (UniProt Q9NPI1); experiment: Inhibition of human partial length BRD7 (L125 to R254 residues) expressed in mammalian expression system assessed as residual activity at 500 nM relative to control by BROMOscan assay
[5] = target: E3 ubiquitin-protein ligase TRIM33 (Homo sapiens) (UniProt Q9UPN9); experiment: Inhibition of human partial length TRIM33-phd-bromo (D882 to A1087 residues) expressed in bacterial expression system assessed as residual activity at 500 nM relative to control by BROMOscan assay
[6] = test system: Rattus norvegicus; experiment: Cmax in rat at 20 mg/kg, po; assay type: ADME, organism-based; parameters: dose 20 mg/kg, route oral; conditions: in vivo
In short: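 Peak plasma level after single oral dosing in rat at 5 or 20 mg/kg. Cmax is given in mg/mL as printed, with Tmax in hours.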

[7] = target: T1, Bromodomain-containing protein 4 (Homo sapiens, UniProt O60885); experiment: Binding affinity to BRD4 BD2 (unknown origin)
[8] = target: Transcription initiation factor TFIID subunit 1-like (Homo sapiens) (UniProt Q8IZX4); experiment: Inhibition of human partial length TAF1L BD2 (Q1523 to D1654 residues) expressed in bacterial expression system assessed as residual activity at 500 nM relative to control by BROMOscan assay
[9] = target: T1, Bromodomain-containing protein 4; experiment: Binding affinity to BRD4 BD1 (unknown origin)
[10] = Cell cycle arrest in human TY82 cells assessed as accumulation at G1 phase at 1 uM after 24 hrs by DAPI staining based assay (reference value: 73%); assay type: functional
[11] = target: Bromodomain-containing protein 2 (Homo sapiens) (UniProt P25440); experiment: Inhibition of human partial length BRD2 BD1 (K71 to N194 residues) expressed in bacterial expression system assessed as residual activity at 500 nM relative to control by BROMOscan assay
[12] = target: Bromodomain testis-specific protein (Homo sapiens) (UniProt Q58F21); experiment: Inhibition of human partial length BRDT BD1 (N21 to E137 residues) expressed in bacterial expression system assessed as residual activity at 500 nM relative to control by BROMOscan assay
[13] = target: Bromodomain-containing protein 9 (Homo sapiens) (UniProt Q9H8M2); experiment: Inhibition of human partial length BRD9 (R130 to V259 residues) expressed in bacterial expression system assessed as residual activity at 500 nM relative to control by BROMOscan assay
[14] = target: T1, Bromodomain-containing protein 4; experiment: Inhibition of human partial length BRD4 BD1 (N44 to E168 residues) expressed in bacterial expression system assessed as residual activity at 500 nM relative to control by BROMOscan assay
[15] = test system: THP-1; experiment: Antiproliferative activity against human THP1 cells; assay type: functional, cell-based
[16] = target: Bromodomain-containing protein 1 (Homo sapiens) (UniProt O95696); experiment: Inhibition of human partial length BRD1 (E556 to A688 residues) expressed in bacterial expression system assessed as residual activity at 500 nM relative to control by BROMOscan assay
[17] = test system: Rattus norvegicus; experiment: Half life in rat at 20 mg/kg, po; assay type: ADME, organism-based; conditions: in vivo
In short: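 Rat pharmacokinetics with single intravenous (2 mg/kg) or oral (5 or 20 mg/kg) dosing. Terminal half-life is reported in hours.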

[18] = target: SWI/SNF-related matrix-associated actin-dependent regulator of chromatin subfamily A member 4 (Homo sapiens) (UniProt P51532); experiment: Inhibition of human partial length SMARCA4 (A1448 to S1575 residues) expressed in bacterial expression system assessed as residual activity at 500 nM relative to control by BROMOscan assay
[19] = Cell cycle arrest in human TY82 cells assessed as accumulation at G2/M phase at 3 uM after 24 hrs by DAPI staining based assay (reference value: 9%); assay type: functional
[20] = target: Peregrin (Homo sapiens) (UniProt P55201); experiment: Inhibition of human partial length BRPF1 (E627 to G740 residues) expressed in bacterial expression system assessed as residual activity at 500 nM relative to control by BROMOscan assay
[21] = target: ATPase family AAA domain-containing protein 2B (Homo sapiens) (UniProt Q9ULI0); experiment: Inhibition of human partial length ATAD2B (Q955 to R1082 residues) expressed in bacterial expression system assessed as residual activity at 500 nM relative to control by BROMOscan assay
[22] = target: Protein polybromo-1 (Homo sapiens) (UniProt Q86U86); experiment: Inhibition of human partial length PBRM1 BD5 (S645 to D766 residues) expressed in bacterial expression system assessed as residual activity at 500 nM relative to control by BROMOscan assay
[23] = test system: Rattus norvegicus; experiment: Tmax in rat at 20 mg/kg, po; assay type: ADME, organism-based; conditions: in vivo
In short: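 Rat pharmacokinetics after a single intravenous dose of 2 mg/kg or oral doses of 5 mg/kg and 20 mg/kg. Reported parameters are Tmax, Cmax, T1/2, AUCt, AUC∞, CL, Vss and F(%). CL, Vss and F come from the intravenous/oral 2 and 5 mg/kg arms.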

[24] = target: T1, Bromodomain-containing protein 4; experiment: Inhibition of BRD4 in human TY82 cells assessed as decrease in c-MYC expression level after 24 hrs by Western blot analysis; assay type: cell-based
In short: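 Ty-82 cells at 70% confluency were treated with varying compound concentrations for 24 h. Samples were run on 12% SDS-PAGE and transferred to nitrocellulose. Membranes were blocked in PBS/1% BSA/0.1% Tween 20 for 1 h, probed with c-MYC antibodies, and detected by chemiluminescence.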

[25] = target: Transcription intermediary factor 1-alpha (Homo sapiens) (UniProt O15164); experiment: Inhibition of human partial length TRIM24-phd-bromo (P790 to P977 residues) expressed in bacterial expression system assessed as residual activity at 500 nM relative to control by BROMOscan assay
[26] = Cell cycle arrest in human TY82 cells assessed as accumulation at G2/M phase at 10 uM after 24 hrs by DAPI staining based assay (reference value: 9%); assay type: functional
[27] = Cell cycle arrest in human TY82 cells assessed as accumulation at S phase at 10 uM after 24 hrs by DAPI staining based assay (reference value: 11%); assay type: functional
[28] = Cell cycle arrest in human TY82 cells assessed as accumulation at S phase at 3 uM after 24 hrs by DAPI staining based assay (reference value: 11%); assay type: functional

Sequence of Protein polybromo-1 (Homo sapiens) (Q86U86 whole entry, the tested form may be a part): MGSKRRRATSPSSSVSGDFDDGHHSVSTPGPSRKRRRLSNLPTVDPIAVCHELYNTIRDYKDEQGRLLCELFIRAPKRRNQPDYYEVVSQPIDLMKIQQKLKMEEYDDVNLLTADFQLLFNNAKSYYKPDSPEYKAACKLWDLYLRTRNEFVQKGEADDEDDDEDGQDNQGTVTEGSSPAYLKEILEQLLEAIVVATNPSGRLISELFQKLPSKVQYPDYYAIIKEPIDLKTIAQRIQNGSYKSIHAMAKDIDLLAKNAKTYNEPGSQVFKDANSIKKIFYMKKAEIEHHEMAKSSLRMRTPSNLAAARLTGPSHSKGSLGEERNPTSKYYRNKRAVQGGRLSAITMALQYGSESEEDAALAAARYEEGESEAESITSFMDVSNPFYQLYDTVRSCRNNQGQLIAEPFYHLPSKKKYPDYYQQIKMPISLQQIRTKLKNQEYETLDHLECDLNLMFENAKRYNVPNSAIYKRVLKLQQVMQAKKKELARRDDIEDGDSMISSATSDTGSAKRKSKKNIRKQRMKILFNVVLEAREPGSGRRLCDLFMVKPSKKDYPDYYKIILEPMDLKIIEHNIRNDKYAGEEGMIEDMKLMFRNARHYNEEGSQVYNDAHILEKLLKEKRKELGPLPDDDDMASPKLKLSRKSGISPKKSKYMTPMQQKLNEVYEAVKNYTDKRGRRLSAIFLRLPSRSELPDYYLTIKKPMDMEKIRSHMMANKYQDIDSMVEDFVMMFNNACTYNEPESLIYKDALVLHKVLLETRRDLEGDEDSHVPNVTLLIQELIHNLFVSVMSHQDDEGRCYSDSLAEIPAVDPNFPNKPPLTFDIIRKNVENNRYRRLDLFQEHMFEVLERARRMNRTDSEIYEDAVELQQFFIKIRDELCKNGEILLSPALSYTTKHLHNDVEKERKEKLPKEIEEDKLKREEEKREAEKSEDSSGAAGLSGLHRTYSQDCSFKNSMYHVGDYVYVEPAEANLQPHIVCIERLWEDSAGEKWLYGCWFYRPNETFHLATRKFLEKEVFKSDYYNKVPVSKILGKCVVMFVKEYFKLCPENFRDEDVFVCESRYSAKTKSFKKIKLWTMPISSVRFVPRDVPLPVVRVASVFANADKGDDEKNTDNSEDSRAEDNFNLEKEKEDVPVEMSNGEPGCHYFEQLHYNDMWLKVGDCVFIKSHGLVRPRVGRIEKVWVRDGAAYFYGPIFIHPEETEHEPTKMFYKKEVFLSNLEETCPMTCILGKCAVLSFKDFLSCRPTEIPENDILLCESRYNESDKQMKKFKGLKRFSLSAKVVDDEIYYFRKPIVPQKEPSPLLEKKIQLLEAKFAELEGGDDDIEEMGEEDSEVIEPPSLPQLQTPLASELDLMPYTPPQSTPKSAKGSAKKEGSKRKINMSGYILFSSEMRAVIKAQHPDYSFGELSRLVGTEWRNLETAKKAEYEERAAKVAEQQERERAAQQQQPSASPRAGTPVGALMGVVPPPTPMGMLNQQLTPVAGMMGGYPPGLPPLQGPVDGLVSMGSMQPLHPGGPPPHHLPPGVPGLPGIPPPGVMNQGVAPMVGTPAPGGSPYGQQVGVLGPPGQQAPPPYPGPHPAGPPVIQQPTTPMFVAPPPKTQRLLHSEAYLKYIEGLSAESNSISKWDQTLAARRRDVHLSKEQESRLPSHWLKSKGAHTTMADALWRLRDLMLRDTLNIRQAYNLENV
Sequence of Bromodomain-containing protein 2 (Homo sapiens) (P25440 whole entry, looked up, the tested form may be a part): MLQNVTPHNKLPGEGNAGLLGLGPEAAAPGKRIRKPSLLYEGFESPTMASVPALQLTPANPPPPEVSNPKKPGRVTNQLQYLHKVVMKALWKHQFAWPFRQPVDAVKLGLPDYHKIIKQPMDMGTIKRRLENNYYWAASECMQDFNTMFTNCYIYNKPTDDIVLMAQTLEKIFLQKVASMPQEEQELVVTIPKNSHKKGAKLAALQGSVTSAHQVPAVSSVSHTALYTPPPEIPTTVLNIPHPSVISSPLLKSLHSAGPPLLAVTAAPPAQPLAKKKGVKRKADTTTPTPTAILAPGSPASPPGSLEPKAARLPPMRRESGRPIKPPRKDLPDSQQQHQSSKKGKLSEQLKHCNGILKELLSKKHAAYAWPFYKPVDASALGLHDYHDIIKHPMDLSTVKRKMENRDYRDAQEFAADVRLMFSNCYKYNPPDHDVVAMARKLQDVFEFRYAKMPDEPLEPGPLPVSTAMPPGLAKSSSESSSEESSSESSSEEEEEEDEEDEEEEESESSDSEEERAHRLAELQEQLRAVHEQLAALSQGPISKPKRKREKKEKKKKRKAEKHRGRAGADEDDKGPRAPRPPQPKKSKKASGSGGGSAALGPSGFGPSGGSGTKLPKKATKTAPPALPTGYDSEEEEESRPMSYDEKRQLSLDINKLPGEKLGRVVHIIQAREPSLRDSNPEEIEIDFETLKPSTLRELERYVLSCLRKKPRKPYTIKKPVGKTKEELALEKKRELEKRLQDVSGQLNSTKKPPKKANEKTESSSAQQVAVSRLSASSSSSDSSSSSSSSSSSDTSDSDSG
Sequence of Histone acetyltransferase p300 (Homo sapiens) (Q09472 whole entry, the tested form may be a part): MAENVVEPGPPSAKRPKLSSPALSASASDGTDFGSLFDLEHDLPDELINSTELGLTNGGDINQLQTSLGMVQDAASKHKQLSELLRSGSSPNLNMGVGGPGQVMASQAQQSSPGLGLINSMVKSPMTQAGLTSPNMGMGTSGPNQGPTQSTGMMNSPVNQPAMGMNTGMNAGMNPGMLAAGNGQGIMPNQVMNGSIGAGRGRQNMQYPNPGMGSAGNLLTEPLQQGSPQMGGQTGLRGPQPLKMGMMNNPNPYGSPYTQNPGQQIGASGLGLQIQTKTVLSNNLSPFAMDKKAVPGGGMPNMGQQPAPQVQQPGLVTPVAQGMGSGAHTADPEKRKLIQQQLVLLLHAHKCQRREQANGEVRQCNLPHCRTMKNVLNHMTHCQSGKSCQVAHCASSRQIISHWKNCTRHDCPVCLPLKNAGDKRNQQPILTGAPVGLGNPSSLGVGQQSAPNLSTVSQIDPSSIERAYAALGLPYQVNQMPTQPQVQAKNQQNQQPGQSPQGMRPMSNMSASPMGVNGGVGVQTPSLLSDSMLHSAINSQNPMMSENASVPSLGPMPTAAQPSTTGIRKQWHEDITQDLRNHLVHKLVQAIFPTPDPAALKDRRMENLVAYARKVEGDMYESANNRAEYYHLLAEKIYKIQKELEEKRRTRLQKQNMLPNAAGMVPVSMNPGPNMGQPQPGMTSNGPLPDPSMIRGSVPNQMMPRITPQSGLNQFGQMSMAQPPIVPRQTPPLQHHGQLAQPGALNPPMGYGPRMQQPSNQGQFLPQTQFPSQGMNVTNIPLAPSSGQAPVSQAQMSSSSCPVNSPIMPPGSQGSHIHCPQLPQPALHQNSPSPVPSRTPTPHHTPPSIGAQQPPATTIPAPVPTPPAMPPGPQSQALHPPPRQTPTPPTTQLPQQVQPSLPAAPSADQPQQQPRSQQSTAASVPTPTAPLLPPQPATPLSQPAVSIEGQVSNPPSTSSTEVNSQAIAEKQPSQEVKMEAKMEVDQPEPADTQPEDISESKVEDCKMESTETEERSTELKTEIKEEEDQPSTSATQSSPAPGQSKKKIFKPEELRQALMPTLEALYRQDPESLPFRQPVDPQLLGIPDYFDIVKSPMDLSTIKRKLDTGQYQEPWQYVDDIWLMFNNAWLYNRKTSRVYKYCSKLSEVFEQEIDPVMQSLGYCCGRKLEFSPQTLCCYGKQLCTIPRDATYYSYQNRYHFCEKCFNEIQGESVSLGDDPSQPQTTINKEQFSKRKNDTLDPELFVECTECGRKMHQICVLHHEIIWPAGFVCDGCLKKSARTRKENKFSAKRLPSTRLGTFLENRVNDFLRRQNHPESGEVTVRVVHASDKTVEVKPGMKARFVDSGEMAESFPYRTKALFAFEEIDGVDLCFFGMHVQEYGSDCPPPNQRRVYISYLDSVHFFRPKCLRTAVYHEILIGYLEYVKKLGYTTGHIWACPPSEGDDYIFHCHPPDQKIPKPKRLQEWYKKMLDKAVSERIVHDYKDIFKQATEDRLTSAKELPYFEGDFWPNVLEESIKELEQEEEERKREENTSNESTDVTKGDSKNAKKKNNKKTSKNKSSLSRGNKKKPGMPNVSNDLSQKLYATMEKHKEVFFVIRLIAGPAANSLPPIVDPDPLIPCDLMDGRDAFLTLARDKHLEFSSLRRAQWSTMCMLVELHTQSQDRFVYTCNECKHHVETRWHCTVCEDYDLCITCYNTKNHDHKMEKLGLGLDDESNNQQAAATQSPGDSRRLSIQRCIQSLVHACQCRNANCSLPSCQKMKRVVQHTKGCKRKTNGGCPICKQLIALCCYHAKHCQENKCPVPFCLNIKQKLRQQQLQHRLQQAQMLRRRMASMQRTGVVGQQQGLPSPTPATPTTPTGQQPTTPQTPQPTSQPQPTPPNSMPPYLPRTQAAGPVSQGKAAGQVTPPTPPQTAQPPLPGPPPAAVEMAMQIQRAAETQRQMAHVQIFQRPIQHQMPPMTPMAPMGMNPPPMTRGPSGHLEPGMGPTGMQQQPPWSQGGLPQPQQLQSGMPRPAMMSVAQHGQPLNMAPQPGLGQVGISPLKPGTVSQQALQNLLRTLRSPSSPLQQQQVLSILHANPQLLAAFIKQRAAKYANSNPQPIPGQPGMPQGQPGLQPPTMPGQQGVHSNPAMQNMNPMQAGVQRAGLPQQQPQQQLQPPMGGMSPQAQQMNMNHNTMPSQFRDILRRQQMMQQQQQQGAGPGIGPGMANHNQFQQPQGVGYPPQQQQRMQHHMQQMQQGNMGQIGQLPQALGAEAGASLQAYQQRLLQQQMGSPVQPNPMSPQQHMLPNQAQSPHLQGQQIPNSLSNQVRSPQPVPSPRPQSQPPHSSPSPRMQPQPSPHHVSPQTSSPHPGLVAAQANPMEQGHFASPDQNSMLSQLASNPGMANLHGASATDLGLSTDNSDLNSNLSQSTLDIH

Activity [1]: 89%
Activity [2]: 19%
Activity [3]: 87%
Activity [4]: 80%
Activity [5]: 100%
Cmax [6]: 4600 ng/mL
Kd [7]: 9 nM
Activity [8]: 83%
Kd [9]: 27 nM
Activity [11]: 11%
Activity [12]: 19%
Activity [13]: 61%
Activity [14]: 17%
IC50 [15]: 1600 nM
Activity [16]: 100%
t1/2 [17]: 3 h
Activity [18]: 100%
Activity [20]: 37%
Activity [21]: 96%
Activity [22]: 84%
Tmax [23]: 1.3 h
inhibition [24]: Dose-dependent effect
Activity [25]: 100%
SMILES: Cc1nnc2c(Nc3cccc(CNC(=O)C(C)C)c3)nc3ccccc3n12
Activity [10]: 81%
Activity [19]: 4%
Activity [26]: 4%
Activity [27]: 2%
Activity [28]: 2%
